Measured values taken from ChEMBL document CHEMBL1139834, “Synthesis and structure-activity relationships of new benzodioxinic lactones as potential anticancer drugs” (J Med Chem, 2007).
Active and inactive are the calls of the source. No cut-off for these calls is given here.

How the values were obtained:
NCI/ADR-RES = assay: Antitumor activity against human NCI/ADRRES cell line; type: functional
Method in brief: (§1)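 Human tumour cell line panel. GI50 is the concentration giving 50% growth inhibition, averaged over at least two determinations. LC50 is the concentration killing 50% of cells in a […] assay.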

Hs-578T = assay: Antitumor activity against human HS578T cell line; type: functional; method in brief: as §1
OVCAR-3 = assay: Antitumor activity against human OVCAR-3 cell line; type: functional; method in brief: as §1
NCI-H460 = assay: Antitumor activity against human NCI-H460 cell line; type: functional; method in brief: as §1
NCI-H522 = assay: Antitumor activity against human NCI-H522 cell line; type: functional; method in brief: as §1
COLO 205 = assay: Antitumor activity against human Colo205 cell line; type: functional; method in brief: as §1
HCC 2998 = assay: Antitumor activity against human HCC2998 cell line; type: functional; conditions: read-out: LC50 (the source's name); method in brief: as §1
HCT-116 = assay: Antitumor activity against human HCT116 cell line; type: functional; method in brief: as §1
HCT-15 = assay: Antitumor activity against human HCT15 cell line; type: functional; method in brief: as §1
HT-29 = assay: Antitumor activity against human HT29 cell line; type: functional
KM12 = assay: Antitumor activity against human KM12 cell line; type: functional; method in brief: as §1
SW-620 = assay: Antitumor activity against human SW620 cell line; type: functional
Method in brief: (§2)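 Human tumour cell lines from a selected panel. GI50 is the concentration giving 50% growth inhibition, averaged from at least two determinations. LC50 is the concentration killing 50% of cells in a […] assay.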

SF-268 = assay: Antitumor activity against human SF268 cell line; type: functional; method in brief: as §1
SF-295 = assay: Antitumor activity against human SF295 cell line; type: functional; method in brief: as §1
SF-539 = assay: Antitumor activity against human SF539 cell line; type: functional; method in brief: as §1
SNB-19 = assay: Antitumor activity against human SNB19 cell line; type: functional; method in brief: as §1
LOX IMVI = assay: Antitumor activity against human LOX IMVI cell line; type: functional; method in brief: as §1
Malme-3M = assay: Antitumor activity against human MALME3M cell line; type: functional; method in brief: as §1
M14 = assay: Antitumor activity against human M14 cell line; type: functional; method in brief: as §1
SK-MEL-2 = assay: Antitumor activity against human SKMEL2 cell line; type: functional; method in brief: as §1
SK-MEL-28 = assay: Antitumor activity against human SKMEL28 cell line; type: functional; method in brief: as §1
SK-MEL-5 = assay: Antitumor activity against human SKMEL5 cell line; type: functional; method in brief: as §1
UACC-62 = assay: Antitumor activity against human UACC62 cell line; type: functional; method in brief: as §2
UACC-257 = assay: Antitumor activity against human UACC257 cell line; type: functional; method in brief: as §2
[1] = Antitumor activity against human IGROVI cell line; type: functional; method in brief: as §1
OVCAR-4 = assay: Antitumor activity against human OVCAR4 cell line; type: functional; method in brief: as §1
OVCAR-5 = assay: Antitumor activity against human OVCAR5 cell line; type: functional; method in brief: as §1
L1210 = assay: Cytotoxicity against mouse L1210 cell line; type: cell-based; conditions: Mus musculus, L1210
Method in brief: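 Cells grown at 37 °C under 5% CO2 in medium with 2 mM L-glutamine, penicillin, streptomycin and 20% heat-inactivated horse serum. Drug in DMSO (0.5% final) added to exponentially growing cells seeded at 0.8 × 10^5 cells/mL. Coulter counting in quadruplicate at 48 h (L1210) or 96 h (HT-29). IC50 from probit of % growth inhibition versus log dose; four independent runs in triplicate.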

[2] = Effect on DNA sequence recognition assessed by DNase I footprinting assay; type: functional
Homo sapiens = species on record: Homo sapiens; assay: Inhibition of topoisomerase 2 assessed by DNA cleavage complex formation assay
Method in brief: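 Cleavage complex formed on pYRG plasmid DNA by human topoisomerase II purified from placenta. Linear DNA product quantified by densitometry relative to ellipticine.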

HL-60 = assay: Antitumor activity against human HL60 cell line; type: functional; method in brief: as §1
MOLT-4 = assay: Antitumor activity against human MOLT4 cell line; type: functional; method in brief: as §1
RPMI-8226 = assay: Antitumor activity against human RPMI8226 cell line; type: functional; method in brief: as §1
A549 = assay: Antitumor activity against human A549 cell line; type: functional; method in brief: as §1
EKVX = assay: Antitumor activity against human EKVX cell line; type: functional; method in brief: as §1
HOP-62 = assay: Antitumor activity against human HOP62 cell line; type: functional; method in brief: as §1
HOP-92 = assay: Antitumor activity against human HOP92 cell line; type: functional; method in brief: as §1
NCI-H23 = assay: Antitumor activity against human NCI-H23 cell line; type: functional; method in brief: as §1
786-0 = assay: Antitumor activity against human 7860 cell line; type: functional; method in brief: as §1
A498 = assay: Antitumor activity against human A498 cell line; type: functional; method in brief: as §1
OVCAR-8 = assay: Antitumor activity against human OVCAR8 cell line; type: functional; method in brief: as §1
ACHN = assay: Antitumor activity against human ACHN cell line; type: functional; method in brief: as §1
RXF 393 = assay: Antitumor activity against human RXF393 cell line; type: functional; method in brief: as §1
TK-10 = assay: Antitumor activity against human TK10 cell line; type: functional; method in brief: as §2
UO-31 = assay: Antitumor activity against human UO31 cell line; type: functional; method in brief: as §2
PC-3 = assay: Antitumor activity against human PC3 cell line; type: functional; method in brief: as §1
DU-145 = assay: Antitumor activity against human DU145 cell line; type: functional; method in brief: as §1
MCF7 = assay: Antitumor activity against human MCF7 cell line; type: functional; method in brief: as §1
MDA-MB-435 = assay: Antitumor activity against human MDA-MB-435 cell line; type: functional; method in brief: as §1
MDA-N = assay: Antitumor activity against human MDA-N cell line; type: functional; method in brief: as §1
[3] = read-out: LC50 (the source's name)

Compound: CCCCc1c2c(c(C)c3c1C(=O)OC3)Oc1ccccc1O2
- GI50 (NCI/ADR-RES): 0.437 µM
- CC50 (NCI/ADR-RES; [3]): 100 µM
- GI50 (Hs-578T): 0.363 µM
- CC50 (Hs-578T; [3]): 100 µM
- GI50 (OVCAR-3): 0.525 µM
- CC50 (OVCAR-3; [3]): 100 µM
- GI50 (NCI-H460): 0.372 µM
- CC50 (NCI-H460; [3]): 100 µM
- GI50 (NCI-H522): 0.234 µM
- CC50 (NCI-H522; [3]): 100 µM
- GI50 (COLO 205): 0.741 µM
- CC50 (COLO 205; [3]): 100 µM
- CC50 (HCC 2998): 40 µM
- GI50 (HCT-116): 0.38 µM
- CC50 (HCT-116; [3]): 50 µM
- GI50 (HCT-15): 0.589 µM
- CC50 (HCT-15; [3]): 100 µM
- GI50 (HT-29): 0.331 µM
- CC50 (HT-29; [3]): 100 µM
- GI50 (KM12): 0.49 µM
- CC50 (KM12; [3]): 100 µM
- GI50 (SW-620): 0.525 µM
- CC50 (SW-620; [3]): 100 µM
- GI50 (SF-268): 0.977 µM
- CC50 (SF-268; [3]): 100 µM
- GI50 (SF-295): 0.447 µM
- CC50 (SF-295; [3]): 100 µM
- GI50 (SF-539): 0.339 µM
- CC50 (SF-539; [3]): 10 µM
- GI50 (SNB-19): 0.589 µM
- CC50 (SNB-19; [3]): 100 µM
- GI50 (LOX IMVI): 1.23 µM
- CC50 (LOX IMVI; [3]): 100 µM
- GI50 (Malme-3M): 0.447 µM
- CC50 (Malme-3M; [3]): 100 µM
- GI50 (M14): 0.603 µM
- CC50 (M14; [3]): 100 µM
- GI50 (SK-MEL-2): 0.363 µM
- CC50 (SK-MEL-2; [3]): 100 µM
- GI50 (SK-MEL-28): 39.8 µM
- CC50 (SK-MEL-28; [3]): 100 µM
- GI50 (SK-MEL-5): 0.427 µM
- CC50 (SK-MEL-5; [3]): 100 µM
- GI50 (UACC-62): 0.49 µM
- CC50 (UACC-62; [3]): 100 µM
- GI50 (UACC-257): 0.302 µM
- CC50 (UACC-257; [3]): 100 µM
- GI50 [1]: 0.282 µM
- CC50 [1, 3]: 10 µM
- GI50 (OVCAR-4): 1.95 µM
- CC50 (OVCAR-4; [3]): 100 µM
- GI50 (OVCAR-5): 7.59 µM
- CC50 (OVCAR-5; [3]): 100 µM
- IC50 (L1210): 2.4 µM
- Activity [2]: inactive
- Activity (Homo sapiens): inactive
- GI50 (HL-60): 0.245 µM
- CC50 (HL-60; [3]): 100 µM
- GI50 (MOLT-4): 0.447 µM
- CC50 (MOLT-4; [3]): 100 µM
- GI50 (RPMI-8226): 0.759 µM
- CC50 (RPMI-8226; [3]): 100 µM
- GI50 (A549): 0.603 µM
- CC50 (A549; [3]): 70 µM
- GI50 (EKVX): 2.95 µM
- CC50 (EKVX; [3]): 100 µM
- GI50 (HOP-62): 1.45 µM
- CC50 (HOP-62; [3]): 100 µM
- GI50 (HOP-92): 5.75 µM
- CC50 (HOP-92; [3]): 100 µM
- GI50 (NCI-H23): 2.63 µM
- CC50 (NCI-H23; [3]): 100 µM
- GI50 (786-0): 0.562 µM
- CC50 (786-0; [3]): 50 µM
- GI50 (A498): 0.776 µM
- CC50 (A498; [3]): 100 µM
- GI50 (OVCAR-8): 3.55 µM
- CC50 (OVCAR-8; [3]): 100 µM
- GI50 (ACHN): 3.72 µM
- CC50 (ACHN; [3]): 100 µM
- GI50 (RXF 393): 0.977 µM
- CC50 (RXF 393; [3]): 100 µM
- GI50 (TK-10): 1.51 µM
- CC50 (TK-10; [3]): 100 µM
- GI50 (UO-31): 2.24 µM
- CC50 (UO-31; [3]): 100 µM
- GI50 (PC-3): 0.437 µM
- CC50 (PC-3; [3]): 100 µM
- GI50 (DU-145): 1.82 µM
- CC50 (DU-145; [3]): 100 µM
- GI50 (MCF7): 1.23 µM
- CC50 (MCF7; [3]): 100 µM
- GI50 (MDA-MB-435): 0.158 µM
- CC50 (MDA-MB-435; [3]): 40 µM
- GI50 (MDA-N): 0.117 µM
- CC50 (MDA-N; [3]): 60 µM
